According to ChEMBL document CHEMBL4396895, “Identification and Optimization of Novel Cathepsin C Inhibitors Derived from EGFR Inhibitors” (J Med Chem, 2019):
Active and inactive are the calls of the source. No cut-off for these calls is given here.

How the values were obtained:
Mus musculus [1] = assay: Protection against C57BL/6 mouse model of caerulein-induced acute pancreatitis assessed as reduction in CatC activity at 20 mg/kg, po pretreated twice daily for 6 days followed by caerulein-challenge at 1 hr interval for 8 hrs and measured 1 hr post-last caerulein-challenge
Mus musculus [2] = assay: Protection against C57BL/6 mouse model of caerulein-induced acute pancreatitis at 20 mg/kg, po pretreated twice daily for 6 days followed by caerulein-challenge at 1 hr interval for 8 hrs and measured 1 hr post-last caerulein-challenge by H and E staining-based histological analysis
[3] = target: T1, Epidermal growth factor receptor (Homo sapiens, UniProt P00533); assay: Inhibition of EGFR (unknown origin) up to 10 uM using biotin-labelled peptide as substrate preincubated for 2 hrs followed by substrate addition and measured after 30 mins by HTRF FRET assay
Outline: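 EGFR WT was used at 0.1 nM final in 50 mM HEPES pH 7.0, 0.02% NaN3, 0.01% BSA, 0.1 mM orthovanadate, 10 mM MgCl2, 2.5 mM DTT, 6.25 nM SEB. It was preincubated with compound for 2 h. Biotin-peptide (1.4 μM) and ATP (20 μM) were then added for 30 min at RT. Read-out was HTRF/TR-FRET (Ex 320, Em 615/665 nm) with a sigmoidal curve fit.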

Dipeptidyl peptidase 1 [4] = target: T2, Dipeptidyl peptidase 1 (Homo sapiens, UniProt P53634); assay: Inhibition of CatL-activated recombinant human C-terminal His10-tagged cathepsin C (25 to 463 residues) expressed in mouse myeloma cells using Gly-Phe-AFC as substrate preincubated for 3 hrs followed by substrate addition and measured after 60 mins; type: cell-free
Outline: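 Activated rhCatC was diluted to 4.4 nM in 25 mM MES, 50 mM NaCl, 5 mM DTT, 0.01% Triton X-100, pH 6.0. It was preincubated with compound (added in 10% DMSO) for 3 h at RT. Gly-Phe-AFC was then added to 100 μM final and read as fluorescence after 60 min. IC50 came from a sigmoidal nonlinear fit; values are means of at least two experiments.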

[5] = target: T1, Epidermal growth factor receptor; assay: Inhibition of EGFR (unknown origin) using biotin-labelled peptide as substrate preincubated for 2 hrs followed by substrate addition and measured after 30 mins by HTRF FRET assay
Dipeptidyl peptidase 1 [6] = target: T2, Dipeptidyl peptidase 1; assay: Inhibition of cathepsin C in human U937 cells using H-Gly-Phe-AFC as substrate preincubated for 4 hrs followed by substrate addition and measured after 60 mins; type: cell-based
Outline: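 THP1 or U937 cells, grown in RPMI 1640 with 10% FBS, were seeded at 1.0 × 10^6/mL. They were preincubated with threefold serial dilutions of compound for 4 h at 37 °C. H-Gly-Phe-AFC was then added from a 100 μM solution and fluorescence was read after 60 min at 37 °C. Values are means of at least two experiments.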

[7] = Intrinsic clearance in human liver microsomes assessed per mg protein measured after 60 mins in presence of NADPH by LC-MS/MS analysis; type: ADME, Microsome; settings: read-out: CLH
[8] = Intrinsic clearance in rat liver microsomes assessed per mg protein measured after 60 mins in presence of NADPH by LC-MS/MS analysis; type: ADME, Microsome; settings: read-out: CLH
[9] = Intrinsic clearance in mouse liver microsomes assessed per mg protein measured after 60 mins in presence of NADPH by LC-MS/MS analysis; type: ADME, Microsome; settings: read-out: CLH

| Structure (SMILES) | Activity (Mus musculus [1]) | Activity (Mus musculus [2]) | inhibition [3] | IC50 (Dipeptidyl peptidase 1 [4]) | IC50 [5] | IC50 (Dipeptidyl peptidase 1 [6]) | microsomal CLint [7] | microsomal CLint [8] | microsomal CLint [9] |
| --- | --- | --- | --- | --- | --- | --- | --- | --- | --- |
| N#Cc1ccc(-c2ccc(C[C@@H](C#N)NC(=O)C3(N)CCOCC3)cc2)cc1 | Active | Active |  |  |  |  |  |  |  |
| C=CC(=O)Nc1cccc(Oc2nc(Nc3ccc(N4CCN(C)CC4)cc3OC)ccc2Cl)c1 |  |  | inactive | 810 nM | > 10000 nM | 537 to 538 nM | 5.4 µL/min/mg | 39.7 µL/min/mg | 26.3 µL/min/mg |
